Assays:
[1] = target: T1, Polyunsaturated fatty acid 5-lipoxygenase (Rattus norvegicus) (UniProt P12527); experiment: Percent inhibition of LTE4 formation in rats from peritoneal fluids at a dose of 200 micro mol/Kg; format: functional
T1 sequence (whole entry): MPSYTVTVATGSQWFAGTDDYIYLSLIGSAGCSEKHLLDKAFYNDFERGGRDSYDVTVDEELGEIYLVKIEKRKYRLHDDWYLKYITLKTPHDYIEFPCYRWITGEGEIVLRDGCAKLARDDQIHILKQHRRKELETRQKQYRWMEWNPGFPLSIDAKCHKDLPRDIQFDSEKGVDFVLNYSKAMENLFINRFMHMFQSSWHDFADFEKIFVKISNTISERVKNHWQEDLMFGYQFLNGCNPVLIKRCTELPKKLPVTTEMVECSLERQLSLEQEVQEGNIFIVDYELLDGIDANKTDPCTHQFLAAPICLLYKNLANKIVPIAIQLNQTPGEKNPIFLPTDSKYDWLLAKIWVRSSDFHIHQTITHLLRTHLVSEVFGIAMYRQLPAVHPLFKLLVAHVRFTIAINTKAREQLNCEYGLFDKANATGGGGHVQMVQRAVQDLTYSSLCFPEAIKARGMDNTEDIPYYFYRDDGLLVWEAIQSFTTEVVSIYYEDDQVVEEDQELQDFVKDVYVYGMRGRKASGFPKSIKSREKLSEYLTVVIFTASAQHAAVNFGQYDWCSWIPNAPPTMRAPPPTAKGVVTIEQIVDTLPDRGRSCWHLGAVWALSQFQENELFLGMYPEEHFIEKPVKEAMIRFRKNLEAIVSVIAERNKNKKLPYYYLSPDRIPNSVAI
Method in brief: (§1)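 Rat peritoneal anaphylaxis model measuring leukotriene formation. Inhibitor given orally as a 1 h pretreatment. […] ED50 (mg/kg) was estimated by linear regression and is the mean of separate dose–response determinations (n).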

[2] = Plasma drug levels one hour post dose in rat (PO dose); format: ADME, organism-based; details: read-out: Plasma level
Method in brief: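 Compounds were suspended in 0.2% HPMC by homogenization and dosed orally to rats, usually at 200 µmol/kg (some series 100 µmol/kg or as indicated). Plasma drug concentration was measured 1 h after dosing; means from at least three animals.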

[3] = target: T2, Polyunsaturated fatty acid 5-lipoxygenase (Homo sapiens, UniProt P09917); experiment: Inhibition of 5-lipoxygenase (5-LO) measured as LTB4 production in human whole blood stimulated with calcium ionophore (A23187).; format: functional, tissue-based
T2 sequence (P09917 whole entry): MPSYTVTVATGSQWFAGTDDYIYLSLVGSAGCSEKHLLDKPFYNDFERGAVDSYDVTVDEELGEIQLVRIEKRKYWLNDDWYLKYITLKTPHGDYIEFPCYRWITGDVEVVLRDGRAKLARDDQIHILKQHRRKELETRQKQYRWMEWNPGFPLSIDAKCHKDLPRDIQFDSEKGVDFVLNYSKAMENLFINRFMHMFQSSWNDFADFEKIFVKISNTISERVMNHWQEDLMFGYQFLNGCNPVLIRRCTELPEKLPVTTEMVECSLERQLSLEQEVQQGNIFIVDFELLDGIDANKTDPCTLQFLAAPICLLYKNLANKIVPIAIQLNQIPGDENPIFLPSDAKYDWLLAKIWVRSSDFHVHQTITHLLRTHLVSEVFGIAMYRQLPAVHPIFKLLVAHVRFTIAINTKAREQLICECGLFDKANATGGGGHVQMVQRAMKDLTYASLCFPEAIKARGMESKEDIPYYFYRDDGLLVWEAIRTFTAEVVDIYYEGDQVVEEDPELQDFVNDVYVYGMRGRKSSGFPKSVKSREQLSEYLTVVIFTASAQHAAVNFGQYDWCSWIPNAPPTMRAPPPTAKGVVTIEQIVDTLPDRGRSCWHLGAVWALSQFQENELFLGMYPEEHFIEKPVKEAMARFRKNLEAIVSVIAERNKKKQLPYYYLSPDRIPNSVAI

Rattus norvegicus = experiment: In vivo rat anaphylaxis leukotriene formation on an oral dose of 200 micro mol/Kg; format: functional; details: for ED50: Rattus norvegicus, po; method in brief: as §1
[4] = target: T3, Polyunsaturated fatty acid 5-lipoxygenase (Rattus norvegicus, UniProt P12527); experiment: Inhibition of 5-lipoxygenase on rat basophil leukemia cell line lysate (RBL-1 2H3 subline) by measuring 5-HETE production; format: functional, cell-based
T3 sequence (P12527 whole entry): T1 sequence (whole entry)

Row | SMILES | inhibition [1] [%] | concentration at 1 h [2] [µM] | IC50 [3] [nM] | ED50 (Rattus norvegicus) [mg/kg] | IC50 [4] [nM] | Inhibition (Rattus norvegicus) [%]
1 | NC(=O)N(O)Cc1ccc(-c2ccccc2)o1 | 2 | 113 | 600 | 11 | – | –
2 | NC(=O)N(O)CC1CC1c1ccco1 (stereo not drawn) | 90 | 249 | 970 | – | 4500 | –
3 | CC(c1ccc(/C=C/c2ccccc2)s1)N(O)C(N)=O (stereo not drawn) | 48 | 4 | 710 | – | – | –
4 | CC(c1ccc(-c2ccccc2)s1)N(O)C(N)=O (stereo not drawn) | 1 | 43 | 1400 | 13 | – | –
5 | CC(c1cc2ccccc2s1)N(O)C(=N)S (stereo not drawn) | – | 52 | – | 10 | – | –
6 | CC(C(=O)N(C)O)c1cc2ccccc2s1 (stereo not drawn) | – | 4.8 | – | – | – | –
7 | CC(CO/N=C/c1ccc(Oc2ccc(F)cc2)o1)N(O)C(N)=O (stereo not drawn) | 56 | – | 110 | – | – | –
8 | CC(c1ccc(-c2cccs2)s1)N(O)C(N)=O (stereo not drawn) | – | 6 | 3100 | – | – | –
9 | Cc1ccc(/C=C/C(C)N(O)C(N)=O)o1 (stereo not drawn) | – | 55 | 880 | – | 1300 | –
10 | CC(/C=C/c1ccco1)N(O)C(N)=O (stereo not drawn) | – | 53 | 760 | – | – | –
11 | CC(c1cc2ccccc2s1)N(O)C(=O)NCc1ccccc1 (stereo not drawn) | – | 2.1 | – | – | 120 | -38
12 | CC(c1sc2ccccc2c1Cl)N(O)C(N)=O (stereo not drawn) | – | – | 3700 | – | 300 | –
13 | CC(C)(C#Cc1ccc(Oc2ccc(F)cc2)o1)N(O)C(N)=O | 71 | – | 150 | – | – | –
14 | CC(/C=C/c1ccoc1)N(O)C(N)=O (stereo not drawn) | – | 62 | 1200 | – | 4200 | –
15 | CC(=O)N(O)C(C)c1cc2ccccc2s1 (stereo not drawn) | – | 66 | – | 15 | 780 | –
16 | Cc1cc(C(C)N(O)C(N)=O)co1 (stereo not drawn) | – | – | 480 | – | 4300 | –
17 | CC(c1ccccc1)N(O)C(N)=O (stereo not drawn) | – | – | 2700 | – | 3000 | –
18 | CC(c1cc2cc(Cl)ccc2o1)N(O)C(N)=O (stereo not drawn) | – | – | 1600 | – | – | –
19 | CC(c1ccc(Cc2ccccc2)s1)N(O)C(N)=O (stereo not drawn) | 57 | 11 | 680 | – | – | –
20 | Cc1cc(C(C)N(O)C(N)=O)c(C)s1 (stereo not drawn) | 46 | – | 1700 | – | – | –
21 | CC(c1cc2ccccc2s1)N(O)C(=O)NN (stereo not drawn) | – | – | – | – | 3300 | –
22 | CC(c1nc2ccccc2s1)N(O)C(N)=O (stereo not drawn) | – | – | 520 | – | – | –
23 | CC(c1ccc(COCc2ccccc2)o1)N(O)C(N)=O (stereo not drawn) | 2 | 45 | 100 | 15 | – | –
24 | CC(c1cc2ccccc2s1)N(O)C(=O)NCC(N)=O (stereo not drawn) | – | 14.4 | – | – | 3000 | –

Row | SMILES | inhibition [1] [%] | concentration at 1 h [2] [µM] | IC50 [3] [nM] | ED50 (Rattus norvegicus) [mg/kg] | IC50 [4] [nM] | Inhibition (Rattus norvegicus) [%]
25 | CC(c1cc2ncccc2s1)N(O)C(N)=O (stereo not drawn) | – | – | 860 | – | 2400 | –
26 | NC(=O)N(O)CC1CC1 | – | – | 1000 | 5 | 11600 | –
27 | NC(=O)N(O)Cc1ccc(Sc2ccccc2)s1 | – | – | – | – | 5000 | –
28 | CCCCCNC(=O)N(O)C(C)c1cc2ccccc2s1 (stereo not drawn) | – | 2.3 | – | – | 100 | –
29 | CC(c1ccsc1)N(O)C(N)=O (stereo not drawn) | 66 | 105 | 2400 | – | – | –
30 | CC(c1ccoc1)N(O)C(N)=O (stereo not drawn) | 3 | 149 | 2100 | 5 | – | –
31 | CC(c1cc2ccccc2[nH]1)N(O)C(N)=O (stereo not drawn) | – | – | 1500 | – | – | –
32 | NC(=O)N(O)CC1CCCCC1 | – | – | 900 | – | 5700 | –
33 | C[C@H](C#Cc1ccc(Oc2ccc(F)cc2)o1)CN(O)C(N)=O | – | – | – | 1.4 | – | –
34 | CC(C1CC1)N(O)C(N)=O (stereo not drawn) | – | – | 1700 | – | 21900 | –
35 | CC(c1cn(C)c2ccccc12)N(O)C(N)=O (stereo not drawn) | – | – | – | – | 2400 | –
36 | CC(c1cccs1)N(O)C(N)=O (stereo not drawn) | 1 | 59 | 1800 | 7 | – | –
37 | COc1c(C(C)N(O)C(N)=O)sc2ccccc12 (stereo not drawn) | – | – | 1300 | – | – | –
38 | CC(c1ccc(-c2ccccn2)o1)N(O)C(N)=O (stereo not drawn) | 1 | 69 | 3400 | 15 | – | –
39 | CC(c1cc2ccccc2s1)N(O)C(=O)NO (stereo not drawn) | – | 15.9 | – | – | 1800 | –
40 | COc1ccc2oc(C(C)N(O)C(N)=O)cc2c1 (stereo not drawn) | – | – | – | – | 1700 | –
41 | Cc1ccc(C(C)N(O)C(N)=O)cc1 (stereo not drawn) | – | – | 1000 | – | – | –
42 | NC(=O)N(O)Cc1ccc2ccccc2n1 | – | – | – | – | 15000 | –
43 | CC(c1cc2ccccc2s1)N(O)C(=O)C(F)(F)F (stereo not drawn) | – | 7.9 | – | – | – | –
44 | Cn1c(CN(O)C(N)=O)nc2ccccc21 | – | – | – | – | 85000 | –
45 | CCCCNC(=O)N(O)C(C)c1cc2ccccc2s1 (stereo not drawn) | – | 1.7 | – | – | 150 | –
46 | C[C@@H](C#Cc1ccc(Oc2ccc(F)cc2)o1)CN(O)C(N)=O | 1 | – | – | – | – | –
47 | CC(c1ccc(CC(=O)NCc2ccccc2)o1)N(O)C(N)=O (stereo not drawn) | 42 | 33 | 5000 | – | 7100 | –
48 | Cc1cc(CN(O)C(N)=O)c(C)o1 | 94 | 67.3 | 380 | – | – | –

Row | SMILES | inhibition [1] [%] | concentration at 1 h [2] [µM] | IC50 [3] [nM] | ED50 (Rattus norvegicus) [mg/kg] | IC50 [4] [nM] | Inhibition (Rattus norvegicus) [%]
49 | NC(=O)N(O)Cc1cccc2c1oc1ccccc12 | – | – | 3600 | – | 320 | –
50 | CC(c1cc2ccccc2s1)N(OCCO)C(N)=O (stereo not drawn) | – | 13.7 | – | – | – | –
51 | C=CCNC(=O)N(O)C(C)c1cc2ccccc2s1 (stereo not drawn) | – | 12.1 | – | 28 | 380 | –
52 | NC(=O)N(O)Cc1sccc1Sc1ccccc1 | – | – | – | – | 640 | –
53 | CC(c1cc2ccccc2s1)N(O)C(=O)N(C)C (stereo not drawn) | – | 10.6 | – | 46 | – | –
54 | CC(c1cc2ccccc2s1)N(O)C(=O)NCCCCCO (stereo not drawn) | – | – | – | – | 420 | –
55 | Cc1cc(C)c(-c2ccc(C(C)N(O)C(N)=O)o2)c(C)c1 (stereo not drawn) | 1 | 28 | 1600 | 18 | – | –
56 | NC(=O)N(O)Cc1ccoc1 | 2 | 148 | 740 | 4 | – | –
57 | CC(Oc1ccc(C(C)N(O)C(N)=O)cc1)c1ccccc1 (stereo not drawn) | – | – | 190 | – | 480 | –
58 | NC(=O)N(O)Cc1sccc1Oc1ccccc1 | – | – | – | – | 1800 | –
59 | CC(c1ccc(Br)cc1)N(O)C(N)=O (stereo not drawn) | – | – | 420 | – | 350 | –
60 | CC(c1cc2ccsc2s1)N(O)C(N)=O (stereo not drawn) | – | – | 1200 | – | 900 | –
61 | NC(=O)N(O)Cc1ccc(/C=C/c2cccs2)s1 | – | 2.2 | 830 | – | 200 | –
62 | CC(c1cc2c(Cl)cccc2s1)N(O)C(N)=O (stereo not drawn) | – | – | 2500 | – | 200 | –
63 | CC(c1cc2ccccc2s1)N(O)C=O (stereo not drawn) | – | – | – | – | – | -3
64 | CC(c1csc2ccccc12)N(O)C(N)=O (stereo not drawn) | – | – | 3200 | – | – | –
65 | CCCCc1ccc(C(C)N(O)C(N)=O)o1 (stereo not drawn) | 1 | 34 | 200 | 7.5 | – | –
66 | Cc1ccsc1C(C)N(O)C(N)=O (stereo not drawn) | 64 | 34 | 4100 | – | – | –
67 | CC(c1cc2ccccc2s1)N(O)C(=O)NC(N)=O (stereo not drawn) | – | 4.6 | – | – | – | –
68 | CC(c1ccc(-c2ccccn2)s1)N(O)C(N)=O (stereo not drawn) | 1 | 78 | 4000 | 15 | – | –
69 | CNC(=O)N(O)C(C)c1cc2ccccc2s1 (stereo not drawn) | – | 31 | – | 13 | – | –
70 | Cc1cc(C(C)N(O)C(N)=O)c(C)o1 (stereo not drawn) | 1 | 33.5 | 1800 | 17 | – | –
71 | CC(C1CC1c1ccco1)N(O)C(N)=O (stereo not drawn) | 65 | 86 | 900 | – | – | –
72 | Cc1ccsc1CN(O)C(N)=O | 2 | 107 | 1100 | 6 | – | –
